Series [1] can be described thus: Acute toxicity in zebrafish embryo assessed as survival rate at 96 hrs post fertilization relative to control. Details: species or system Danio rerio; concentration or dose not given beside the values. The conditions noted are these: in vivo. The method in brief: (§1)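 Lethality endpoints were coagulation and absence of heartbeat, checked by inverted microscope. Survival was compared with untreated embryos across three independent experiments; mean ± SD, ANOVA.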

Series [2] in a line: Antioxidant activity assessed as ABTS radical scavenging activity after 6 mins by spectrophotometric analysis relative to control. The format is functional. Also noted: concentration or dose not given beside the values.
The nature of series [3]: Antioxidant activity assessed as DPPH radical scavenging activity after 30 mins by spectrophotometric analysis relative to control. The format is functional. Details: concentration or dose not given beside the values. The method in brief:
(§2)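 Ascorbic acid was the reference standard. For DPPH, 0.2 mM DPPH in methanol was kept in the dark, mixed with compound at 5–160 µM (DMSO stock), and incubated 30 min in the dark at room temperature, then A517 was read. %RSA = (Ac−As)/Ac×100. Triplicate runs; IC50 taken from the plot of % scavenging versus concentration.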
A general note: The DPPH test is a chemical assay of radical scavenging.

Series [4] is described as follows: Acute toxicity in zebrafish embryo assessed as survival rate at 160 uM measured after 96 hrs post fertilization relative to control. Details: species or system Danio rerio. The conditions noted are these: in vivo. The method in brief:
as §1

Series [5] in a line: Acute toxicity in zebrafish embryo assessed as hatching rate at 20 to 160 uM measured after 48 hrs post fertilization relative to control. Also noted: species or system Danio rerio. The conditions noted are these: in vivo, dose 20-160 µM. The method in brief:
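Controls were water and water with 0.5% DMSO. Incubation at 26.8 ± 1 °C, 20 embryos per well. Hatching scored over 0–96 hpf under an inverted microscope. Triplicate, three independent experiments; mean ± SD; ANOVA.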

Series [6] can be described thus: Acute toxicity in zebrafish embryo assessed as morphological changes at upto 160 uM measured after 48 hrs post fertilization relative to control. Details: species or system Danio rerio. The conditions noted are these: in vivo. The procedure, abridged: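 Wild-type Danio rerio embryos were exposed in milli-Q water with compound dissolved in DMSO (≤0.25 v/v final). Controls were milli-Q water and water with DMSO. Embryos were held at 26.8 ± 1 °C and scored by inverted microscope at 24–96 hpf, after exposure at 160 µM, for bent spine, yolk sac edema, pericardial edema, short tail and bent tail.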

Series [7] in a line: Acute toxicity in zebrafish embryo assessed as survival rate at 20 uM measured after 96 hrs post fertilization relative to control. Also noted: species or system Danio rerio. The conditions noted are these: in vivo. The method in brief:
as §1

The nature of series [8]: Antioxidant activity assessed as DPPH radical scavenging activity after 30 mins by spectrophotometric analysis. The format is functional. The method in brief: as §2
A short description of series [9]: Antioxidant activity assessed as ABTS radical scavenging activity after 6 mins by spectrophotometric analysis. The format is functional.

What is called IC50 is the concentration at which inhibition is half-maximal. In the case of `CCCCCCCCCCCC1=C(O)C(=O)C(CC(C)C)=C(O)C1=O`, the survival at 96 h in [1] (read-out: Activity) was 70%. The Activity was 80.2% in [2], 80% in series [3], 75.66% in series [5] and “Non-Toxic” in series [6]. The survival at 96 h, 160 µM in [4] is 70%. Moreover, in series [7], the survival at 96 h, 20 µM stood at 52%. Besides, the concentration for half-maximal inhibition (IC50) in series [8] amounted to 2.48 µM.
Consider `CCCCCCCCCCCC1=C(O)C(=O)C(Cc2ccc(F)cc2)=C(O)C1=O`, for which the IC50 in series [9] was 5.22 µM; in [8], 4.65 µM. Further, the survival at 96 h in series [1] (read-out: Survival) was > 90%. Moreover, the Activity in series [2] was 52.1%; in series [3] it was 50.3%; in series [5], 51.33%; in series [6], “Non-Toxic”.
In the case of `CCCCCCCCCCCC1=C(O)C(=O)C(Cc2ccc(C#N)cc2)=C(O)C1=O`, the half-inhibitory concentration (IC50) turned out to be 5.15 µM in series [9] and 4.58 µM in series [8]. Moreover, the survival at 96 h in series [1] (read-out: Survival) was > 90%. Besides, the Activity in [2] is 52.1%; in [3] it was 50.3%; in [5], 51.33%; in series [6], “Non-Toxic”.
Consider `CCCCCCCCCCCC1=C(O)C(=O)C(Cc2c(OC)cc(OC)cc2OC)=C(O)C1=O`, for which the IC50 in [9] is 2.6 µM; in series [8], 3.07 µM. The survival at 96 h in series [1] (read-out: Activity) was found to be 70%. The Activity in [2] was 80.2%; in [3], 71.1%; in series [5], 75.66%; in series [6], “Non-Toxic”. In series [4], the survival at 96 h, 160 µM was 70%. Also, the survival at 96 h, 20 µM in series [7] was determined as 52%.
In the case of `CCCCCCCCCCCC1=C(O)C(=O)C(CC)=C(O)C1=O`, the concentration for half-maximal inhibition (IC50) worked out at 2.44 µM in series [9] and 2.61 µM in series [8]. For the same compound, the survival at 96 h in series [1] (read-out: Activity) was determined as 70%. Further, the Activity is 80.2% in series [2], 80% in series [3], 75.66% in [5] and “Non-Toxic” in series [6]. Besides, in [4], the survival at 96 h, 160 µM is 70%. Further, the survival at 96 h, 20 µM in series [7] was 52%.
As to `CCCCCCCCCCCC1=C(O)C(=O)C(Cc2ccccc2Br)=C(O)C1=O`, the half-maximal inhibitory concentration (IC50) in series [9] stood at 5.54 µM; in series [8] it was 4.57 µM. Moreover, in [1] (read-out: Survival), the survival at 96 h is > 90%. The Activity in [2] was 52.1%; in series [3] it was 50.3%; in series [5], 51.33%; in [6], “Non-Toxic”.
Consider `CCCCCCCCCCCC1=C(O)C(=O)C(Cc2ccccc2O)=C(O)C1=O`, for which the values for the 50% inhibitory concentration (IC50) in series [9] and in series [8] were 2.87 µM and 3.05 µM, respectively. The survival at 96 h in [1] (read-out: Activity) came to 70%. Besides, the Activity in [2] is 75.1%; in series [3], 71.1%; in [5], 75.66%; in series [6] it was “Non-Toxic”. The survival at 96 h, 160 µM in series [4] was found to be 70%. Besides, the survival at 96 h, 20 µM in series [7] stood at 52%.
Regarding `CCCCCCCCCCCC1=C(O)C(=O)C(Cc2ccc(C(C)C)cc2)=C(O)C1=O`, the IC50 is 1.91 µM in series [9] and 1.9 µM in [8]. Moreover, the survival at 96 h in series [1] (read-out: Activity) amounted to 70%. In addition, the Activity is 87.2% in series [2], 86% in [3], 75.66% in series [5] and “Non-Toxic” in series [6]. The survival at 96 h, 160 µM in series [4] was 70%. Also, the survival at 96 h, 20 µM in [7] amounted to 52%.
Regarding `CCCCCCCCCCCC1=C(O)C(=O)C(Cc2ccccc2)=C(O)C1=O`, the values for the half-inhibitory concentration (IC50) in series [9] and in series [8] were 2.71 µM and 3.18 µM, respectively. The survival at 96 h in series [1] (read-out: Activity) worked out at 70%. Moreover, the Activity in series [2] was 80.2%; in [3], 71.1%; in series [5], 75.66%; in [6], “Non-Toxic”. In addition, the survival at 96 h, 160 µM in series [4] worked out at 70%. For the same compound, in series [7], the survival at 96 h, 20 µM came out at 52%.
Regarding `CCCCCCCCCCCC1=C(O)C(=O)C(Cc2ccc([N+](=O)[O-])cc2)=C(O)C1=O`, the figures for the concentration for half-maximal inhibition (IC50) in [9] and in series [8] were 5.25 µM and 4.9 µM, respectively. Also, the survival at 96 h in series [1] (read-out: Survival) was > 90%. The Activity in series [2] is 52.1%; in series [3], 50.3%; in series [5], 51.33%; in series [6], “Non-Toxic”.
`CCCCCCCCCCCC1=C(O)C(=O)C(Cc2cc(Cl)ccc2Cl)=C(O)C1=O`: the half-inhibitory concentration (IC50) in series [9] is 5.32 µM; in [8] it was 4.69 µM. In addition, the survival at 96 h in series [1] (read-out: Survival) was > 90%. In addition, the Activity is 52.1% in [2], 50.3% in series [3], 51.33% in series [5] and “Non-Toxic” in series [6].
`O=C1O[C@H]([C@@H](O)CO)C(O)=C1O` [ASCORBIC ACID]: the concentration for half-maximal inhibition (IC50) turned out to be 1.42 µM in series [9] and 1.87 µM in series [8]. In addition, the Activity is 91.1% in series [2] and 90.2% in series [3].
Consider `CCCCCCCCCCCC1=C(O)C(=O)C(Cc2ccccc2[N+](=O)[O-])=C(O)C1=O`, for which the IC50 in series [9] was 5.34 µM; in series [8], 4.76 µM. Besides, the survival at 96 h in series [1] (read-out: Survival) is > 90%. Besides, the Activity in series [2] is 52.1%; in [3], 50.3%; in series [5], 51.33%; in series [6], “Non-Toxic”.
Regarding `CCCCCCCCCCCC1=C(O)C(=O)C(Cc2ccc(Cl)cc2)=C(O)C1=O`, the IC50 in [9] came out at 4.99 µM; in series [8] it was 4.93 µM. Besides, the survival at 96 h in series [1] (read-out: Survival) is > 90%. Besides, the Activity is 52.1% in [2], 50.3% in series [3], 51.33% in [5] and “Non-Toxic” in [6].
Take `CCCCCCCCCCCC1=C(O)C(=O)C(CCCl)=C(O)C1=O`: the results for the concentration for half-maximal inhibition (IC50) in [9] and in series [8] were 4.41 µM and 4.6 µM, respectively. Further, the survival at 96 h in series [1] (read-out: Survival) was > 90%. In addition, the Activity in series [2] is 52.1%; in [3] it was 50.3%; in series [5], 51.33%; in series [6] it was “Non-Toxic”.
Turning to `CCCCCCCCCCCC1=C(O)C(=O)C(Cc2ccc(Br)cc2)=C(O)C1=O`, the IC50 in series [9] was 5.14 µM; in [8] it was 4.59 µM. The survival at 96 h in series [1] (read-out: Survival) is > 90%. The Activity was 52.1% in [2], 50.3% in [3], 51.33% in series [5] and “Non-Toxic” in [6].
On to `CCCCCCCCCCCC1=C(O)C(=O)C(Cc2c(Cl)cccc2Cl)=C(O)C1=O`, for which the half-maximal inhibitory concentration (IC50) came to 5.21 µM in series [9] and 4.87 µM in series [8]. The survival at 96 h in [1] (read-out: Survival) is > 90%. Besides, the Activity in series [2] was 52.1%; in [3], 50.3%; in [5], 51.33%; in series [6], “Non-Toxic”.
On to `C#Cc1ccccc1CC1=C(O)C(=O)C(CCCCCCCCCCC)=C(O)C1=O`, for which the concentration for half-maximal inhibition (IC50) in [9] was 4.96 µM; in [8], 4.94 µM. Also, the survival at 96 h in series [1] (read-out: Survival) was > 90%. The Activity in [2] is 52.1%; in series [3] it was 50.3%; in [5] it was 51.33%; in series [6], “Non-Toxic”.
Regarding `CCCCCCCCCCCC1=C(O)C(=O)C(Cc2ccccc2C#N)=C(O)C1=O`, the IC50 in [9] stood at 5.01 µM; in series [8], 4.43 µM. Further, the survival at 96 h in [1] (read-out: Survival) was > 90%. For the same compound, the Activity is 52.1% in [2], 50.3% in series [3], 51.33% in [5] and “Non-Toxic” in series [6].
With `CCCCCCCCCCCC1=C(O)C(=O)C(Cc2cccc([N+](=O)[O-])c2)=C(O)C1=O`, the concentration for half-maximal inhibition (IC50) came out at 5.36 µM in series [9] and 4.8 µM in series [8]. For the same compound, in series [1] (read-out: Survival), the survival at 96 h is > 90%. Further, the Activity in [2] was 52.1%; in series [3] it was 50.3%; in [5] it was 51.33%; in [6] it was “Non-Toxic”.
Regarding `CCCCCCCCCCCC1=C(O)C(=O)C(Cc2ccccc2F)=C(O)C1=O`, the IC50 came to 5.44 µM in series [9] and 4.62 µM in series [8]. In addition, the survival at 96 h in [1] (read-out: Survival) is > 90%. Moreover, the Activity was 52.1% in [2], 50.3% in series [3], 51.33% in [5] and “Non-Toxic” in [6].
Take `CCCCCCCCCCCC1=C(O)C(=O)C(Cc2ccc(Cl)c(Cl)c2)=C(O)C1=O`: the IC50 in series [9] was 5.09 µM; in series [8] it was 4.87 µM. In [1] (read-out: Survival), the survival at 96 h is > 90%. Further, the Activity is 52.1% in series [2], 50.3% in series [3], 51.33% in [5] and “Non-Toxic” in series [6].
As to `CCCCCCCCCCCC1=C(O)C(=O)C(Cc2ccc(Cl)cc2Cl)=C(O)C1=O`, the IC50 in [9] stood at 4.43 µM; in [8], 4.74 µM. For the same compound, the survival at 96 h in series [1] (read-out: Survival) was > 90%. Also, the Activity in series [2] was 52.1%; in series [3], 50.3%; in series [5], 51.33%; in [6] it was “Non-Toxic”.

(Values after ChEMBL document CHEMBL5376016, “Synthesis of novel rapanone derivatives via organocatalytic reductive C-alkylation: biological evaluation of antioxidant properties, in vivo zebrafish embryo toxicity, and docking studies” (RSC Med Chem, 2024).)
